Measurements: ChEMBL document CHEMBL1137767, “2-(3-Aryl-2-propenoyl)-3-methylquinoxaline-1,4-dioxides: a novel cluster of tumor-specific cytotoxins which reverse multidrug resistance” (Bioorg Med Chem, 2009)
The source made the active and inactive calls. No cut-off for these calls is given here.

Tests used:
CCRF-CEM [1] = test: Growth inhibition of human CEM cells after 3 days; assay type: functional, cell-based; settings: 72 h
Method in brief: (§1)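 Human CEM and Molt 4/C8 T-lymphocytes were grown for three days with or without serial dilutions of the compound. IC50 is the concentration that inhibits cell growth by 50%.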

HSC-4 = test: Cytotoxicity against human HSC4 cells after 48 hrs; assay type: functional; settings: HSC-4, 48 h
[2] = Cytotoxicity against human HGF cells after 48 hrs; assay type: cell-based
[3] = target: T1, ATP-dependent translocase ABCB1 (Homo sapiens, UniProt P08183); test: Reversal of P-glycoprotein-mediated multidrug resistance in human MDR1 gene transfected mouse L5178Y cells assessed as fluorescence activity ratio at 20 uM by rhodamine 123 accumulation assay; assay type: cell-based
Method in brief: (§2)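 Murine L-5178Y lymphoma cells transfected with human MDR1 gene (P-gp-overexpressing), alongside parental cells, treated or untreated with compound; rhodamine 123 accumulation measured by fluorescence; FAR = ratio of fluorescence intensity in treated versus untreated cells, values above 1 taken as MDR reversal.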

HL-60 [4] = test: Cytotoxicity against human HL60 cells after 48 hrs; assay type: functional; settings: HL-60, 48 h
[5] = target: T1, ATP-dependent translocase ABCB1; test: Reversal of P-glycoprotein-mediated multidrug resistance in human MDR1 gene transfected mouse L5178Y cells assessed as fluorescence activity ratio at 200 uM by rhodamine 123 accumulation assay; assay type: cell-based; method in brief: as §2
[6] = Cytotoxicity against human HPLF cells after 48 hrs; assay type: cell-based
[7] = Cytotoxicity against human HPC cells after 48 hrs; assay type: cell-based
[8] = Growth inhibition of human Molt4/C8 cells after 3 days; assay type: functional, cell-based; settings: MOLT-4, 72 h; method in brief: as §1
HSC-3 = test: Cytotoxicity against human HSC3 cells after 48 hrs; assay type: functional; settings: HSC-3, 48 h
HSC-2 = test: Cytotoxicity against human HSC2 cells after 48 hrs; assay type: functional; settings: HSC-2, 48 h
DU-145 = test: Growth inhibition of human DU145 cells at 10 uM; assay type: functional, cell-based
Method in brief: (§3)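 Human tumor cell line panel (59 lines across leukemia, melanoma, non-small cell lung, colon, CNS, ovarian, renal, prostate, breast) treated at a single 10 uM concentration; growth inhibition recorded per line.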

RPMI8266 = test: Growth inhibition of human […] cells at 10 uM; assay type: functional, cell-based; method in brief: as §3
HCT-15 = test: Growth inhibition of human HCT15 cells at 10 uM; assay type: functional, cell-based; method in brief: as §3
Hs-578T = test: Growth inhibition of human Hs 578T cells at 10 uM; assay type: functional, cell-based; method in brief: as §3
OVCAR-8 = test: Growth inhibition of human OVCAR8 cells at 10 uM; assay type: functional, cell-based; method in brief: as §3
UACC-62 = test: Growth inhibition of human UACC62 cells at 10 uM; assay type: functional, cell-based; method in brief: as §3
T47D = test: Growth inhibition of human T47D cells at 10 uM; assay type: functional, cell-based; method in brief: as §3
HL-60 [9] = test: Growth inhibition of human HL60 cells at 10 uM; assay type: functional, cell-based; method in brief: as §3
K562 = test: Growth inhibition of human K562 cells at 10 uM; assay type: functional, cell-based; method in brief: as §3
MDA-MB-435 = test: Growth inhibition of human MDA-MB-435 cells at 10 uM; assay type: functional, cell-based; method in brief: as §3
SW-620 = test: Growth inhibition of human SW620 cells at 10 uM; assay type: functional, cell-based; method in brief: as §3
IGROV-1 = test: Growth inhibition of human IGROV1 cells at 10 uM; assay type: functional, cell-based; method in brief: as §3
HCT-116 = test: Growth inhibition of human HCT116 cells at 10 uM; assay type: functional, cell-based; method in brief: as §3
RXF 393 = test: Growth inhibition of human RXF393 cells at 10 uM; assay type: functional, cell-based; method in brief: as §3
CCRF-CEM [10] = test: Growth inhibition of human CCRF-CEM cells at 10 uM; assay type: functional, cell-based; method in brief: as §3
MDA-MB-468 = test: Growth inhibition of human MDA-MB-468 cells at 10 uM; assay type: functional, cell-based; method in brief: as §3
EKVX = test: Growth inhibition of human EKVX cells at 10 uM; assay type: functional, cell-based; method in brief: as §3
HCC 2998 = test: Growth inhibition of human HCC2998 cells at 10 uM; assay type: functional, cell-based; method in brief: as §3
LOX IMVI = test: Growth inhibition of human LOXIMVI cells at 10 uM; assay type: functional, cell-based; method in brief: as §3
NCI-H522 = test: Growth inhibition of human NCI-H522 cells at 10 uM; assay type: functional, cell-based; method in brief: as §3
PC-3 = test: Growth inhibition of human PC3 cells at 10 uM; assay type: functional, cell-based; method in brief: as §3
A498 = test: Growth inhibition of human A498 cells at 10 uM; assay type: functional, cell-based; method in brief: as §3
HOP-92 = test: Growth inhibition of human HOP92 cells at 10 uM; assay type: functional, cell-based; method in brief: as §3
UO-31 = test: Growth inhibition of human UO31 cells at 10 uM; assay type: functional, cell-based; method in brief: as §3
NCI-H460 = test: Growth inhibition of human NCI-H460 cells at 10 uM; assay type: functional, cell-based; method in brief: as §3
U-251 = test: Growth inhibition of human U251 cells at 10 uM; assay type: functional, cell-based; method in brief: as §3
OVCAR-3 = test: Growth inhibition of human OVCAR-3 cells at 10 uM; assay type: functional, cell-based; method in brief: as §3
A549 = test: Growth inhibition of human A549 cells at 10 uM; assay type: functional, cell-based; method in brief: as §3
MCF7 = test: Growth inhibition of human MCF7 cells at 10 uM; assay type: functional, cell-based; method in brief: as §3
NCI/ADR-RES = test: Growth inhibition of human NCI/ADR-RES cells at 10 uM; assay type: functional, cell-based; method in brief: as §3
M14 = test: Growth inhibition of human M14 cells at 10 uM; assay type: functional, cell-based; method in brief: as §3
NCI-H23 = test: Growth inhibition of human NCI-H23 cells at 10 uM; assay type: functional, cell-based; method in brief: as §3
OVCAR-4 = test: Growth inhibition of human OVCAR4 cells at 10 uM; assay type: functional, cell-based; method in brief: as §3
SNB-75 = test: Growth inhibition of human SNB75 cells at 10 uM; assay type: functional, cell-based; method in brief: as §3
SF-295 = test: Growth inhibition of human SF295 cells at 10 uM; assay type: functional, cell-based; method in brief: as §3
CAKI-1 = test: Growth inhibition of human Caki1 cells at 10 uM; assay type: functional, cell-based; method in brief: as §3

T1 sequence (P08183 whole entry): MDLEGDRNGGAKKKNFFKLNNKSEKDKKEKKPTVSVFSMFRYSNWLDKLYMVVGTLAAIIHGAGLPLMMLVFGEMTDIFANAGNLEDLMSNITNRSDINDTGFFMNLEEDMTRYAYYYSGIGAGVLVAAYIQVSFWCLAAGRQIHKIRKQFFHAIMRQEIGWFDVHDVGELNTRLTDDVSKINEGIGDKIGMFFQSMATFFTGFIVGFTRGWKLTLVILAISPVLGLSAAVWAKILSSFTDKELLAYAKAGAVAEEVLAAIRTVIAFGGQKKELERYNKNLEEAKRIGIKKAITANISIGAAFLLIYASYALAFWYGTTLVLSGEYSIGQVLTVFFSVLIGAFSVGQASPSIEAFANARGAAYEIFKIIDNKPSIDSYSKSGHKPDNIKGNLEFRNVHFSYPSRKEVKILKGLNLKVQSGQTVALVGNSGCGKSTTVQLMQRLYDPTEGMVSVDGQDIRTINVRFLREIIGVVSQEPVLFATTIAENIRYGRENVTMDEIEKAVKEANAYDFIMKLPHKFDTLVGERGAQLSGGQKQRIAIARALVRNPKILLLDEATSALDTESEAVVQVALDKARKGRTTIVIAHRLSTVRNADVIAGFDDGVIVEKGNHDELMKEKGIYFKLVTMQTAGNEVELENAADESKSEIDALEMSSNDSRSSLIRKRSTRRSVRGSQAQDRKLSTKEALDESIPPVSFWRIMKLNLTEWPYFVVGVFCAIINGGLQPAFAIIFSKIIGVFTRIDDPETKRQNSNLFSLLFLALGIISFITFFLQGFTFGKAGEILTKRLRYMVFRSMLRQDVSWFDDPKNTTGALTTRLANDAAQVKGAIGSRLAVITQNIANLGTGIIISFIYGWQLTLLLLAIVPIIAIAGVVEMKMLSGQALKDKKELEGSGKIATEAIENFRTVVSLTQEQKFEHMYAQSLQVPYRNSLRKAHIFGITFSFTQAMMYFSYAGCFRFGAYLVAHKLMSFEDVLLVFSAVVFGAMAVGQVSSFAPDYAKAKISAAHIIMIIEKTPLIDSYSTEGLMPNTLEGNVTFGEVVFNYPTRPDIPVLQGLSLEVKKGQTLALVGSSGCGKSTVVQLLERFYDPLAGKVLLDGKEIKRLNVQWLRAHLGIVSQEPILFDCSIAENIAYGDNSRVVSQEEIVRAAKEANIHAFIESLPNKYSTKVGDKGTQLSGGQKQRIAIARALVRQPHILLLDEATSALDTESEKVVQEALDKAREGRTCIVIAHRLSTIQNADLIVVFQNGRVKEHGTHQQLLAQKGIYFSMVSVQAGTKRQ

Cc1c(C(=O)/C=C/c2ccccc2)[n+]([O-])c2ccccc2[n+]1[O-]
IC50 (CCRF-CEM [1]): 5.92 µM | CC50 (HSC-4): 9.6 µM | CC50 at 48 h [2]: 32 µM | Ratio [3]: 10.9 | CC50 (HL-60 [4]): 4.1 µM | Ratio [5]: 36.8 | CC50 at 48 h [6]: 35 µM | CC50 at 48 h [7]: 36 µM | IC50 [8]: 6.76 µM | CC50 (HSC-3): 9.7 µM | CC50 (HSC-2): 8.4 µM

Cc1c(C(=O)/C=C/c2ccc(Br)cc2)[n+]([O-])c2ccccc2[n+]1[O-]
IC50 (CCRF-CEM [1]): 11.6 µM | CC50 (HSC-4): 36 µM | CC50 at 48 h [2]: 53 µM | Ratio [3]: 2.03 | CC50 (HL-60 [4]): 23 µM | Ratio [5]: 2.81 | CC50 at 48 h [6]: 26 µM | CC50 at 48 h [7]: 43 µM | IC50 [8]: 17.1 µM | CC50 (HSC-3): 56 µM | CC50 (HSC-2): 19 µM

CC(=O)c1c(C)[n+]([O-])c2ccccc2[n+]1[O-] [MEQUINDOX]
IC50 (CCRF-CEM [1]): 87.4 µM | CC50 (HSC-4): 134 µM | CC50 at 48 h [2]: > 400 µM | Ratio [3]: 1.06 | CC50 (HL-60 [4]): 26 µM | Ratio [5]: 1.04 | CC50 at 48 h [6]: > 400 µM | CC50 at 48 h [7]: 352 µM | IC50 [8]: 44.6 µM | CC50 (HSC-3): 146 µM | CC50 (HSC-2): 196 µM

Cc1c(C(=O)/C=C/c2ccc(F)cc2)[n+]([O-])c2ccccc2[n+]1[O-]
growth inhibition (GI) (DU-145): Active | IC50 (CCRF-CEM [1]): 10 µM | growth inhibition (GI) (RPMI8266): Active | growth inhibition (GI) (HCT-15): Active | growth inhibition (GI) (Hs-578T): Active | growth inhibition (GI) (OVCAR-8): Active | growth inhibition (GI) (UACC-62): Active | growth inhibition (GI) (T47D): Active | growth inhibition (GI) (HL-60 [9]): Active | CC50 (HSC-4): 8.1 µM | growth inhibition (GI) (K562): Active | growth inhibition (GI) (MDA-MB-435): Active | CC50 at 48 h [2]: 31 µM | growth inhibition (GI) (SW-620): Active | Ratio [3]: 4.81 | growth inhibition (GI) (IGROV-1): Active | growth inhibition (GI) (HCT-116): Active | growth inhibition (GI) (RXF 393): Active | CC50 (HL-60 [4]): 4.6 µM | growth inhibition (GI) (CCRF-CEM [10]): Active | growth inhibition (GI) (MDA-MB-468): Active | growth inhibition (GI) (EKVX): Active | growth inhibition (GI) (HCC 2998): Active | Ratio [5]: 25.8 | CC50 at 48 h [6]: 20 µM | growth inhibition (GI) (LOX IMVI): Active | growth inhibition (GI) (NCI-H522): Active | growth inhibition (GI) (PC-3): Active | growth inhibition (GI) (A498): Active | growth inhibition (GI) (HOP-92): Active | growth inhibition (GI) (UO-31): Active | CC50 at 48 h [7]: 48 µM | growth inhibition (GI) (NCI-H460): Active | IC50 [8]: 6.4 µM | CC50 (HSC-3): 7.7 µM | growth inhibition (GI) (U-251): Active | growth inhibition (GI) (OVCAR-3): Active | CC50 (HSC-2): 6.2 µM | growth inhibition (GI) (A549): Active | growth inhibition (GI) (MCF7): Active | growth inhibition (GI) (NCI/ADR-RES): Active | growth inhibition (GI) (M14): Active | growth inhibition (GI) (NCI-H23): Active | growth inhibition (GI) (OVCAR-4): Active | growth inhibition (GI) (SNB-75): Active | growth inhibition (GI) (SF-295): Active | growth inhibition (GI) (CAKI-1): Active

Cc1ccc(/C=C/C(=O)c2c(C)[n+]([O-])c3ccccc3[n+]2[O-])cc1
IC50 (CCRF-CEM [1]): 22.4 µM | CC50 (HSC-4): 11 µM | CC50 at 48 h [2]: 32 µM | Ratio [3]: 9.79 | CC50 (HL-60 [4]): 4.1 µM | Ratio [5]: 27.2 | CC50 at 48 h [6]: 23 µM | CC50 at 48 h [7]: 40 µM | IC50 [8]: 8.4 µM | CC50 (HSC-3): 14 µM | CC50 (HSC-2): 8.4 µM

Cc1c(C(=O)/C=C/c2ccc3c(c2)OCO3)[n+]([O-])c2ccccc2[n+]1[O-]
IC50 (CCRF-CEM [1]): 28.1 µM | CC50 (HSC-4): 28 µM | CC50 at 48 h [2]: 75 µM | Ratio [3]: 1.58 | CC50 (HL-60 [4]): 13 µM | Ratio [5]: 3.67 | CC50 at 48 h [6]: 72 µM | CC50 at 48 h [7]: 79 µM | IC50 [8]: 24.2 µM | CC50 (HSC-3): 25 µM | CC50 (HSC-2): 23 µM
